From ChEMBL document CHEMBL2440013, “New quaternary ammonium camphor derivatives and their antiviral activity, genotoxic effects and cytotoxicity” (Bioorg Med Chem, 2013) come the findings set out here.

Where a name gives a salt, the structure may show the parent alone.

The nature of data set [1]: Cytotoxicity against MDCK cells after 48 hrs by MTT assay. It is filed as cell-based, Canis lupus familiaris. The following applies: dog, read-out: CTD50. The method, boiled down:
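MDCK cells were grown in MEM at 37 °C, 5% CO2 to a confluent monolayer. They were then exposed for 48 h to twofold dilutions (1000–4 µg/ml in MEM), washed twice with saline, and given MTT ([…] in saline) for 1 h. Formazan was dissolved in DMSO and OD read at 535 nm. Triplicates were run. CTD50 is the concentration halving OD versus control wells.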
On the technique in general: Tetrazolium assays rely on reduction of a dye to a coloured formazan, in cell work by metabolically active cells.

Data set [2] is described as follows: Selectivity index, ratio of CTD50 for MDCK cells to EC50 for Influenza A virus California/07/09(H1N1) pdm09 infected in MDCK cells. It is filed as toxicity, cell-based. The following applies: dog, read-out: Selectivity Index. The method, boiled down: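 CTD50 came from MDCK cells given twofold dilutions (1000–4 µg/ml) in MEM for 48 h at 37 °C, 5% CO2. CTD50 was the concentration halving OD versus control. SI is CTD50 divided by EC50 from the haemagglutination-based antiviral assay.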

A short description of data set [3]: Antiviral activity against Influenza virus A/California/07/09 (H1N1)pdm09 infected in MDCK cells assessed as inhibition of viral replication incubated for 1 hr prior to viral infection measured after 48 hrs by hemagglutination reaction. The class given is functional, cell-based, Influenza A virus (A/California/07/2009(H1N1)). The method, boiled down:
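MDCK monolayers in MEM were pre-incubated with compound for 1 h at 37 °C before infection, then held 48 h at 37 °C in 5% CO2. Virus yield was read by haemagglutination: equal volumes of supernatant and 1% chicken erythrocytes, 60 min at room temperature. Triplicates were run. EC50 was the concentration that halved virus production (0.3 log10 EID50 titre drop).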

A further data set deals with U-937. In words: Cytotoxicity against human U937 cells after 72 hrs by MTT assay. It is filed as functional. The gist of the method:
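Cells were grown in RPMI-1640 with 10% embryonic calf serum, 2 mmol/L L-glutamine, gentamicin and lincomycin. Compounds in DMSO were added, then 72 h at 37 °C, 5% CO2. Three wells per concentration, with untreated cells as control. 1% MTT for 4 h, DMSO for 15 min, OD 570 nm. CTD50 is the concentration killing 50% of cells.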

Data set [4] relates to Escherichia coli. Briefly: Induction of mutagenicity in Escherichia coli BL21(DE3) expressing pRAC-gfp assessed as modulation of reporter protein GFP synthesis at 150 uM incubated for 1.5 hrs followed by plasmid maturation measured after 1.5 hrs by fluorophotometry relative to control. The class given is toxicity.
Data set [5] is described as follows: Toxicity in Escherichia coli BL21(DE3) expressing pET36b-gfp assessed as inhibition of IPTG-induced reporter protein GFP synthesis at 150 uM after 1.5 hrs by fluorophotometry relative to control. The note with it: Escherichia coli BL21(DE3) cells expressing pET36b-gfp, read-out: Activity. The gist of the method:
(§1)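 E. coli BL21(DE3) carrying the IPTG-inducible gfp plasmid was grown in LB at 37 °C with shaking to D600 0.4–0.5, then treated with compound for 1.5 h. OD600 and GFP emission 500–600 nm (excitation 491 nm) were read. Control cells were untreated, with 1 mM IPTG (final) added after 1.5 h. Fluorescence decreases of 20% and 50% versus control were counted as toxic and extremely toxic.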

The nature of data set [6]: Toxicity in Escherichia coli BL21(DE3) expressing pET36b-gfp assessed as inhibition of IPTG-induced reporter protein GFP synthesis at 2 uM after 1.5 hrs by fluorophotometry relative to control. The note with it: Escherichia coli BL21(DE3) cells expressing pET36b-gfp, read-out: Activity. The method, boiled down: as §1
The test system of data set [7] is Escherichia coli. In words: Induction of mutagenicity in Escherichia coli BL21(DE3) expressing pRAC-gfp assessed as modulation of reporter protein GFP synthesis at 2 uM incubated for 1.5 hrs followed by plasmid maturation measured after 1.5 hrs by fluorophotometry. It is filed as toxicity.
The subject of data set [8] is Escherichia coli. In words: Induction of mutagenicity in Escherichia coli BL21(DE3) expressing pRAC-gfp assessed as induction of reporter protein GFP synthesis at 10 ug/ml incubated for 1.5 hrs followed by plasmid maturation measured after 1.5 hrs by fluorophotometry. The class given is toxicity. The gist of the method: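 BL21(DE3) carried pRAC-gfp, with GFP under the Proteus mirabilis recA regulatory region. Cells were grown in LB at 37 °C with shaking to OD600 0.4–0.5, given compound, grown 1.5 h, then held 1.5 h at 4–6 °C for chromophore maturation. OD600 and GFP emission (500–600 nm, excitation 491 nm) were measured. Controls were water (negative) and nalidixic acid […] (positive). Result is % change in GFP versus control.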

For `CCN(CC)CC/N=C1\C[C@H]2CC[C@]1(C)C2(C)C`, in data set [1], the CC50 at 48 h stood at 807 µM. Also, the selectivity ratio in data set [2] was 81. Besides, the EC50 (in general, the concentration giving half of the maximal effect) in data set [3] (Influenza A virus, pdm09, MDCK) was 10 µM.
The matching figures for `CC[N+](CC)(CCCCC[N+](CC)(CC)CC/N=C1\C[C@H]2CC[C@]1(C)C2(C)C)CC/N=C1\C[C@H]2CC[C@]1(C)C2(C)C`: 1280 µM, 87 and 14.7 µM.
`CC[N+](CC)(CCCCCC[N+](CC)(CC)CC/N=C1\C[C@H]2CC[C@]1(C)C2(C)C)CC/N=C1\C[C@H]2CC[C@]1(C)C2(C)C.[Br-].[Br-]` registered a CTD50 with U-937 of 82.1 µM. The CC50 at 48 h in data set [1] was 1710 µM. Also, the selectivity ratio in data set [2] turned out to be 21. The EC50 in data set [3] (Influenza A virus, pdm09, MDCK) worked out at 81.2 µM.
Take `CC[N+](CC)(CCCCCCCC[N+](CC)(CC)CC/N=C1\C[C@H]2CC[C@]1(C)C2(C)C)CC/N=C1\C[C@H]2CC[C@]1(C)C2(C)C`: the Activity in the data set on Escherichia coli [4] is recorded as 57%. For the same compound, the inhibition at 1.5 h, 150 µM in [5] came out at 67%. Moreover, in data set [1], the CC50 at 48 h worked out at 552 µM. The selectivity ratio in data set [2] worked out at 42. Besides, in data set [3] (Influenza A virus, pdm09, MDCK), the EC50 amounted to 13.2 µM.
The matching figures for `CC[N+](CC)(CCCCCCCCC[N+](CC)(CC)CC/N=C1\C[C@H]2CC[C@]1(C)C2(C)C)CC/N=C1\C[C@H]2CC[C@]1(C)C2(C)C`: 51%, 65%, 578 µM, 82 and 6.9 µM.
In the same order, the values of `CC[N+](CC)(CCCCCCCCCC[N+](CC)(CC)CC/N=C1\C[C@H]2CC[C@]1(C)C2(C)C)CC/N=C1\C[C@H]2CC[C@]1(C)C2(C)C` are 70%, 78%, 285 µM, 5 and 55.3 µM.
In the case of `CC[N+](CC)(CCCCCCCCCCCC[N+](CC)(CC)CC/N=C1\C[C@H]2CC[C@]1(C)C2(C)C)CC/N=C1\C[C@H]2CC[C@]1(C)C2(C)C`, the Activity in the data set on Escherichia coli [4] is given as 74%. For the same compound, the inhibition at 1.5 h, 150 µM in data set [5] is 89%. In addition, the CC50 at 48 h in [1] came to 128 µM. The selectivity ratio in data set [2] amounted to 2. The EC50 in data set [3] (Influenza A virus, pdm09, MDCK) worked out at 59.9 µM.
Turning to `CC[N+](CC)(CC/N=C1\C[C@H]2CC[C@]1(C)C2(C)C)Cc1ccc(C[N+](CC)(CC)CC/N=C2\C[C@H]3CC[C@]2(C)C3(C)C)cc1`, the CC50 at 48 h in data set [1] is 1450 µM. In addition, the selectivity ratio in data set [2] stood at 33. Also, the EC50 in [3] (Influenza A virus, pdm09, MDCK) worked out at 43.4 µM.
Take `CC[N+](C)(CC)CC/N=C1\C[C@H]2CC[C@]1(C)C2(C)C`: the CC50 at 48 h in [1] came out at 1890 µM. Besides, in data set [3] (Influenza A virus, pdm09, MDCK), the EC50 turned out to be 40.4 µM.
On to `CC[N+](CC)(CC)CC/N=C1\C[C@H]2CC[C@]1(C)C2(C)C`, for which, in data set [1], the CC50 at 48 h stood at 1780 µM. Also, the selectivity ratio in [2] stood at 13. In addition, the EC50 in data set [3] (Influenza A virus, pdm09, MDCK) stood at 140 µM.
With `CC12CCC(CC1=O)C2(C)C` (single isomer, unassigned; (+)) [CAMPHOR], the inhibition at 1.5 h, 2 µM in [6] was determined as 6%. In data set [1], the CC50 at 48 h is 3290 µM. Further, the selectivity ratio in data set [2] is 2. In addition, in the data set on Escherichia coli [7], the Activity was found to be 5%. Moreover, the concentration giving a half-maximal response (EC50) in [3] (mdck) came out at 1640 µM.
Turning to `NC12CC3CC(CC(C3)C1)C2` [AMANTADINE], the CC50 at 48 h in data set [1] amounted to 284 µM. Also, the selectivity ratio in [2] was found to be 4. The EC50 in data set [3] (mdck) stood at 64.2 µM.
Regarding `CC(N)C1C[C@@H]2CC[C@H]1C2` (stereo partly specified) [DEITIFORIN], the CC50 at 48 h in data set [1] amounted to 1270 µM.
As for `CCn1cc(C(=O)O)c(=O)c2ccc(C)nc21` [NALIDIXIC ACID], the Activity in the data set with Escherichia coli [8] came to 500%.
As to `CC(N)C12CC3CC(CC(C3)C1)C2` (stereo unspecified) [RIMANTADINE HYDROCHLORIDE], in [1], the CC50 at 48 h is 335 µM. Also, in data set [2], the selectivity ratio amounted to 5. In [3] (Influenza A virus, pdm09, MDCK), the half-maximal effective concentration (EC50) was 67 µM.
